Measured values reported in ChEMBL document CHEMBL1127799, “Derivatives of a novel cyclopeptolide. 1. Synthesis, antifungal activity, and structure-activity relationships” (1994).
Converted amounts (≈) assume the structure as drawn.

Legend:
Type in all cases: functional
[1] = system: Candida albicans; test: Tested for minimum inhibitory concentration against Candida albicans 124 (Candida albicans) at pH of 4.5.
Outline: (§1)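 Broth microdilution in malt extract broth, initial pH 4.5 or 6.5, with 1×10^3 CFU per 0.2 mL well of thawed stored cultures. Compound stocks were made in 5% DMSO/0.2% Tween 80 and diluted to final 0.05–100 μg/mL. Plates were incubated 48 h at 30 °C and read macroscopically. MIC was the lowest concentration with no detectable growth. Vehicle-only wells served as controls.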

[2] = system: Pichia kudriavzevii; test: Tested for minimum inhibitory concentration against Candida krusei 132 (C.k) at pH of 6.5.; outline: as §1
[3] = system: Pichia kudriavzevii; test: Tested for minimum inhibitory concentration against Candida krusei 132 (C.k) at pH of 4.5.; outline: as §1
[4] = system: Candida tropicalis; test: Tested for minimum inhibitory concentration against Candida tropicalis 43 (C.t) at pH of 6.5.; outline: as §1
[5] = system: Meyerozyma guilliermondii; test: Tested for minimum inhibitory concentration against Candida guilliermondii 80 (C.g) at pH of 6.5.; outline: as §1
[6] = system: Candida tropicalis; test: Tested for minimum inhibitory concentration against Candida tropicalis 43 (C.t) at pH of 4.5.; outline: as §1
[7] = system: Candida albicans; test: tested for minimum inhibitory concentration against Candida albicans 124 (Candida albicans) at pH of 6.5.; outline: as §1
[8] = system: Meyerozyma guilliermondii; test: Tested for minimum inhibitory concentration against Candida guilliermondii 80 (C.g) at pH of 4.5.; outline: as §1
[9] = system: Candida albicans; test: Tested for minimum inhibitory concentration against Candida albicans 124 at pH of 6.5.; outline: as §1
[10] = system: Meyerozyma guilliermondii; test: Tested for minimum inhibitory concentration against Candida guilliermondii 80 at pH of 6.5.; outline: as §1
[11] = system: Candida albicans; test: Tested for minimum inhibitory concentration against Candida albicans 124 at pH of 4.5.; outline: as §1
[12] = system: Meyerozyma guilliermondii; test: Tested for minimum inhibitory concentration against Candida guilliermondii 80 at pH of 4.5.; outline: as §1
[13] = system: Pichia kudriavzevii; test: Tested for minimum inhibitory concentration against Candida krusei 132 at pH of 4.5.; outline: as §1
[14] = system: Pichia kudriavzevii; test: Tested for minimum inhibitory concentration against Candida krusei 132 at pH of 6.5.; outline: as §1
[15] = system: Candida tropicalis; test: Tested for minimum inhibitory concentration against Candida tropicalis 43 at pH of 4.5.; outline: as §1
[16] = system: Candida tropicalis; test: Tested for minimum inhibitory concentration against Candida tropicalis 43 at pH of 6.5.; outline: as §1
[17] = system: Candida albicans; test: Tested for minimum inhibitory concentration against Candida albicans 3 (Candida albicans) at pH 6.5.
Outline: (§2)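 Broth microdilution in malt extract broth, initial pH 6.5, 1×10^3 CFU per 0.2 mL well, from liquid-nitrogen-stored Sabouraud cultures. Compound from 0.08% stock in 5% DMSO/0.2% Tween 80, final 0.05–100 μg/mL. Visual reading after 48 h at 30 °C. MIC = lowest concentration with no detectable growth. Vehicle-only negative controls.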

[18] = system: Candida albicans; test: Tested for minimum subinhibitory concentration against Candida albicans 3 (Candida albicans) at pH 6.5.
Outline: (§3)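 Malt extract broth microdilution, initial pH 6.5, inoculum 1×10^3 CFU per 0.2 mL well. Compound diluted from 0.08% stock (5% DMSO/0.2% Tween 80) to final 0.05–100 μg/mL. Macroscopic reading after 48 h, 30 °C. MSIC = lowest concentration giving visible growth inhibition in at least two of three triplicates. Vehicle-only negative controls.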

[19] = system: Candida albicans; test: Tested for minimum subinhibitory concentration against Candida albicans 4 (Candida albicans) at pH 6.5.; outline: as §3
[20] = system: Candida albicans; test: Tested for minimum inhibitory concentration against Candida albicans 26 (Candida albicans) at pH 6.5.; outline: as §2
[21] = system: Candida albicans; test: Tested for minimum inhibitory concentration against Candida albicans 124 (Candida albicans) at pH 6.5.; outline: as §2
[22] = system: Meyerozyma guilliermondii; test: Tested for minimum subinhibitory concentration against Candida guilliermondii 80 (C.g) at pH 6.5.; outline: as §3
[23] = system: Pichia kudriavzevii; test: Tested for minimum inhibitory concentration against Candida krusei 132 (C.k) at pH 6.5.; outline: as §2
[24] = organism: Rattus norvegicus; test: Tested for efficacy of compound in experimental vaginal candidosis (rat) after tropical treatment at dosage of 9x 0.1% drug concentration
Outline: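 Female Wistar rats (~150 g, hormonally conditioned, 10 per group) infected intravaginally with 3.5×10^4 CFU C. albicans no. 124 in 50 μL broth. Intravaginal gel, 0.2 mL, from 2 h post-inoculation, twice daily for 4 days (nine applications). Swabs plated one day after last treatment on Sabouraud's glucose agar with streptomycin, 48 h at 37 °C. Cure = no reisolation.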

[25] = system: Candida albicans; test: Tested for minimum subinhibitory concentration against Candida albicans 90 (Candida albicans) at pH 6.5.; outline: as §3
[26] = organism: Mus musculus; test: Tested for efficacy of compound in experimental systemic candidosis (mouse) after oral treatment at dosage of 8 *100 mg kg e-1
Outline: (§4)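 Systemic candidiasis: female NMRI mice (18–20 g), 10 per group, infected by intravenous injection of 10⁶ CFU C. albicans no. 124 via lateral tail vein. Oral dosing twice daily on 4 consecutive days, starting 2 h before inoculation. Efficacy taken as survival rate up to day 9 after infection.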

[27] = system: Candida albicans; test: Tested for minimum subinhibitory concentration against Candida albicans 124 (Candida albicans) at pH 6.5.; outline: as §3
[28] = organism: Mus musculus; test: Tested for efficacy of compound in experimental systemic candidosis (mouse) after oral treatment at dosage of 8 *200 mg kg e-1; outline: as §4
[29] = system: Candida albicans; test: Tested for minimum inhibitory concentration against Candida albicans 9 (Candida albicans) at pH 6.5.; outline: as §2
[30] = organism: Rattus norvegicus; test: Tested for efficacy of compound in experimental vaginal candidosis (rat) after oral treatment at dosage of 2x 300 mg kg e-1
Outline: (§5)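 Hormonally conditioned female Wistar rats (~150 g), 10 per group, given intravaginal C. albicans no. 124, 3.5×10^4 CFU in 50 μL Sabouraud's glucose broth. Oral dosing twice, 2 h before and 18 h after infection. Vaginal swabs plated on Sabouraud's glucose agar with streptomycin (0.1 mg/mL), 48 h at 37 °C. Cured when C. albicans not reisolated.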

[31] = system: Candida albicans; test: Tested for minimum subinhibitory concentration against Candida albicans 88 (Candida albicans) at pH 6.5.; outline: as §3
[32] = system: Candida tropicalis; test: Tested for minimum subinhibitory concentration against Candida tropicalis 43 (C.t) at pH 6.5.; outline: as §3
[33] = system: Candida albicans; test: Tested for minimum inhibitory concentration against Candida albicans 88 (Candida albicans) at pH 6.5.; outline: as §2
[34] = system: Pichia kudriavzevii; test: Tested for minimum subinhibitory concentration against Candida krusei 132 (C.k) at pH 6.5.; outline: as §3
[35] = system: Meyerozyma guilliermondii; test: Tested for minimum inhibitory concentration against Candida guilliermondii 80 (C.g) at pH 6.5.; outline: as §2
[36] = system: Candida tropicalis; test: Tested for minimum inhibitory concentration against Candida tropicalis 43 (C.t) at pH 6.5.; outline: as §2
[37] = system: Candida albicans; test: Tested for minimum inhibitory concentration against Candida albicans 90 (Candida albicans) at pH 6.5.; outline: as §2
[38] = organism: Mus musculus; test: Tested for efficacy of compound in experimental vaginal candidosis (mouse) after oral treatment at dosage of 4 x150 mg kg e-1
Outline: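 Vaginal candidiasis in hormonally conditioned female NMRI mice (18–20 g), 10 per group, inoculated intravaginally with 50 μL Sabouraud's glucose broth containing 3.5×10^4 CFU C. albicans no. 124. Dosed four times per gavage, 2 h before and 2, 18 and 24 h after infection. Vaginal swabs plated on Sabouraud's glucose agar with streptomycin (0.1 mg/mL), 48 h at 37 °C. Cure = failed reisolation.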

[39] = system: Candida albicans; test: Tested for minimum subinhibitory concentration against Candida albicans 26 (Candida albicans) at pH 6.5.; outline: as §3
[40] = system: Candida albicans; test: Tested for minimum subinhibitory concentration against Candida albicans 9 (Candida albicans) at pH 6.5.; outline: as §3
[41] = organism: Rattus norvegicus; test: Tested for efficacy of compound in experimental vaginal candidosis (rat) after oral treatment at dosage of 2x 150 mg kg e-1; outline: as §5
[42] = system: Candida albicans; test: Tested for minimum inhibitory concentration against Candida albicans 4 (Candida albicans) at pH 6.5.; outline: as §2
[43] = system: Candida albicans; test: Tested for minimum inhibitory concentration against Candida albicans 124 (Candida albicans) at pH of 6.5.; outline: as §1

C=CCOC(=O)C[C@H]1C(=O)N(C)[C@@H]([C@@H](C)CC)C(=O)N(C)[C@@H]([C@H](C)CC)C(=O)NCC(=O)N(C)[C@@H](C(C)C)C(=O)N[C@@H](Cc2ccc(OCC=C)cc2)C(=O)O[C@H](C)C(=O)N2CCCC[C@H]2C(=O)N(C)[C@@H](C(C)C)C(=O)N[C@@H](C(C)C)C(=O)N1C
MIC [1]: > 100 µg/mL | MIC [2]: > 100 µg/mL | MIC [3]: > 100 µg/mL | MIC [4]: > 100 µg/mL | MIC [5]: > 100 µg/mL | MIC [6]: > 100 µg/mL | MIC [7]: > 100 µg/mL | MIC [8]: > 100 µg/mL

CC[C@@H](C)[C@H]1C(=O)NCC(=O)N(C)[C@@H](C(C)C)C(=O)N[C@@H](Cc2ccc(OC/C=C(\C)CCC=C(C)C)cc2)C(=O)O[C@H](C)C(=O)N2CCCC[C@H]2C(=O)N(C)[C@@H](C(C)C)C(=O)N[C@@H](C(C)C)C(=O)N(C)[C@@H](CC(=O)O)C(=O)N(C)[C@@H]([C@@H](C)CC)C(=O)N1C
MIC [9]: > 100 µg/mL | MIC [10]: > 100 µg/mL | MIC [11]: > 100 µg/mL | MIC [12]: > 100 µg/mL | MIC [13]: > 100 µg/mL | MIC [14]: > 100 µg/mL | MIC [15]: > 100 µg/mL | MIC [16]: > 100 µg/mL

CC(=O)N1CCN(c2ccc(OC[C@H]3CO[C@](Cn4ccnc4)(c4ccc(Cl)cc4Cl)O3)cc2)CC1 [KETOCONAZOLE]
MIC [17]: 100 µg/mL (≈ 188 µM) | MSIC [18]: 0.19 µg/mL | MSIC [19]: <0.05 µg/mL | MIC [20]: > 100 µg/mL | MIC [21]: > 100 µg/mL | MSIC [22]: 0.19 µg/mL | MIC [23]: > 100 µg/mL | Efficacy [24]: 73% | MSIC [25]: 0.39 µg/mL | Efficacy [26]: 100% | MSIC [27]: 0.19 µg/mL | Efficacy [28]: 100% | MIC [29]: 100 µg/mL (≈ 188 µM) | Efficacy [30]: 100% | MSIC [31]: <0.05 µg/mL | MSIC [32]: 6.25 µg/mL | MIC [33]: > 100 µg/mL | MSIC [34]: 0.78 µg/mL | MIC [35]: > 100 µg/mL | MIC [36]: > 100 µg/mL | MIC [37]: > 100 µg/mL | Efficacy [38]: 100% | MSIC [39]: <0.05 µg/mL | MSIC [40]: <0.05 µg/mL | Efficacy [41]: 100% | MIC [42]: > 100 µg/mL

CC[C@@H](C)[C@H]1C(=O)NCC(=O)N(C)[C@@H](C(C)C)C(=O)N[C@@H](Cc2ccc(OC)cc2)C(=O)O[C@H](C)C(=O)N2CCCC[C@H]2C(=O)N(C)[C@@H](C(C)C)C(=O)N[C@@H](C(C)C)C(=O)N(C)[C@@H](CC(=O)NC[Si](C)(C)C)C(=O)N(C)[C@@H]([C@@H](C)CC)C(=O)N1C
MIC [1]: > 100 µg/mL | MIC [2]: > 100 µg/mL | MIC [3]: > 100 µg/mL | MIC [4]: > 100 µg/mL | MIC [5]: > 100 µg/mL | MIC [6]: > 100 µg/mL | MIC [8]: > 100 µg/mL | MIC [43]: > 100 µg/mL

CC[C@@H](C)[C@H]1C(=O)NCC(=O)N(C)[C@@H](C(C)C)C(=O)N[C@@H](Cc2ccc(OC)cc2)C(=O)O[C@H](C)C(=O)N2CCCC[C@H]2C(=O)N(C)[C@@H](C(C)C)C(=O)N[C@@H](C(C)C)C(=O)N(C)[C@@H](CCOC(=O)CCC(=O)O)C(=O)N(C)[C@@H]([C@@H](C)CC)C(=O)N1C
MIC [1]: > 100 µg/mL | MIC [2]: > 100 µg/mL | MIC [3]: > 100 µg/mL | MIC [4]: > 100 µg/mL | MIC [5]: > 100 µg/mL | MIC [6]: > 100 µg/mL | MIC [8]: > 100 µg/mL | MIC [43]: > 100 µg/mL

CC[C@@H](C)[C@H]1C(=O)NCC(=O)N(C)[C@@H](C(C)C)C(=O)N[C@@H](Cc2ccc(OC)cc2)C(=O)O[C@H](C)C(=O)N2CCCC[C@H]2C(=O)N(C)[C@@H](C(C)C)C(=O)N[C@@H](C(C)C)C(=O)N(C)[C@@H](CCO)C(=O)N(C)[C@@H]([C@@H](C)CC)C(=O)N1C
MIC [1]: > 100 µg/mL | MIC [2]: > 100 µg/mL | MIC [3]: > 100 µg/mL | MIC [4]: > 100 µg/mL | MIC [5]: > 100 µg/mL | MIC [6]: > 100 µg/mL | MIC [8]: > 100 µg/mL | MIC [43]: > 100 µg/mL
